Experimental data taken from paper PMC7490525 (Biochemistry and Biophysics Reports, 2020).
Where two headings read alike, the source gives them in different places. Marks after values point to notes of the source that are not given here.

Assays:
[1] = test system: Caco-2 cells; assay: Uptake of BSP from the apical membrane of Caco-2 cells; type: in vitro ADME, human
Outline: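 Confluent Caco-2 cells (passage 54–70, 2 weeks on collagen) preincubated 20 min, then exposed to BSP in Hanks' buffer with glucose plus MES or HEPES. Conditions: 5 μM for 5 min at 37 °C pH 6.0 (control); pH 5.0/7.4/8.5; 4 °C; or Na+-free (KCl or choline chloride). Time course ran to 60 min; varied concentrations were fitted to carrier-mediated plus diffusion terms. Cell extracts normalised to protein; n=3–8.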

[2] = test system: organic anion transporting polypeptides (OATPs); assay: Effect of coincubated or pretreated compounds on BSP uptake by Caco-2 cells; type: cell-based, human; conditions: 37 °C, 5 min; for Decrease of BSP uptake on coincubation: 5 μM BSP with 100 μM compound, Caco-2 cells; for Ki: read-out: Inhibition constant (Ki) for BSP uptake, Dixon plot, competitive, 2, 5 or 10 μM BSP, PFCA 25, 50 or 100 μM, pH 6.0
[3] = test system: Caco-2 cells; type: in vitro ADME, human; conditions: 1 μM PFCA, pH 6.0, 37 °C, 5 min
[4] = test system: Caco-2 cells; conditions: cited from earlier work
[5] = test system: Caco-2 cells; conditions: cited from earlier work; remark: listed apart in the source
[6] = test system: organic anion transporting polypeptides (OATPs); conditions: Caco-2 cells; cited from earlier work
[7] = 5 μM BSP, 37 °C, pH 6.0, up to 60 min
[8] = Caco-2 cells, 37 °C, pH 6.0, 5 min, BSP 0.5–100 μM
[9] = coincubation of 5 μM BSP with 100 μM compound

## O=C1OC(c2ccc(O)c(S(=O)(=O)O)c2)(c2ccc(O)c(S(=O)(=O)O)c2)c2c(Br)c(Br)c(Br)c(Br)c21 [BSP, sulfobromophthalein]
[1]; 5 μM BSP, 4 °C and pH 6.0, 5 min, control 37 °C and pH 6.0
  Relative uptake rate (% of control): 49.9 ± 3.1 ^d % of control
[1]; 5 μM BSP, 37 °C and pH 5.0, 5 min, control 37 °C and pH 6.0
  Relative uptake rate (% of control): 101.7 ± 5.1 % of control
[1]; 5 μM BSP, 37 °C and pH 7.4, 5 min, control 37 °C and pH 6.0
  Relative uptake rate (% of control): 105.2 ± 5.3 % of control
[1]; 5 μM BSP, 37 °C and pH 8.5, 5 min, control 37 °C and pH 6.0
  Relative uptake rate (% of control): 101.6 ± 1.3 % of control
[1]; 5 μM BSP, 37 °C, 5 min, Na+-free medium (NaCl replaced with KCl)
  Relative uptake rate (% of control): 95.0 ± 7.4 % of control
[1]; 5 μM BSP, 37 °C, 5 min, Na+-free medium (NaCl replaced with choline chloride)
  Relative uptake rate (% of control): 81.0 ± 4.0 % of control
[1]; [7]
  Time at which BSP uptake plateaued: about 15 min
  Time until which BSP uptake increased linearly: 10 min
[1]; 4 °C, pH 6.0, versus 37 °C
  Reduction of BSP uptake at low temperature: 50%
[1]; Caco-2 cells
  Contribution of carrier-mediated uptake to BSP uptake: approximately 70%
  Contribution of uptake via simple diffusion to BSP uptake: ~30%
[1]; [8]
  Vmax of BSP uptake: 1.15 ± 0.07 nmol (mg protein)^−1 (5 min)^−1
  kd (coefficient of passive diffusion) of BSP uptake: 38.2 ± 0.53 μL (mg protein)^−1 (5 min)^−1
[1]; read-out: Km of BSP uptake, Caco-2 cells, 37 °C, pH 6.0, 5 min, BSP 0.5–100 μM
  Km: 13.9 ± 1.3 µM

## O=[N+]([O-])c1ccc(O)c([N+](=O)[O-])c1 [DNP, 2,4-dinitrophenol]
[2]; cells treated with 1 mM DNP for 20 min, then 5 μM BSP
  Relative uptake rate of BSP (% of control): 105.9 ± 10.0 % of control

## COc1ccc(Cl)cc1C(=O)NCCc1ccc(S(=O)(=O)NC(=O)NC2CCCCC2)cc1 [Glibenclamide, glibenclamide]
[2]
  Decrease of BSP uptake on coincubation: 48%
[2]; [9]
  Relative uptake rate of BSP (% of control): 52.2 ± 3.5 ^d % of control

## [N-]=[N+]=[N-].[Na+] [NaN3, sodium azide]
[2]; cells treated with 10 mM NaN3 for 20 min, then 5 μM BSP
  Relative uptake rate of BSP (% of control): 106.4 ± 6.8 % of control

## O=C(O)C(F)(F)C(F)(F)C(F)(F)C(F)(F)C(F)(F)C(F)(F)C(F)(F)C(F)(F)C(F)(F)F [PFDA, perfluorodecanoic acid]
[2]
  Decrease of BSP uptake on coincubation: 27–55%
  Ki: 43.2 ± 0.3 µM

## O=C(O)C(F)(F)C(F)(F)C(F)(F)C(F)(F)C(F)(F)C(F)(F)F [PFHpA, perfluoroheptanoic acid]
[2]
  Decrease of BSP uptake on coincubation: 27–55%

## O=C(O)C(F)(F)C(F)(F)C(F)(F)C(F)(F)C(F)(F)F [PFHxA, Perfluorohexanoic acid]
[3]
  Uptake of PFCA by Caco-2 cells (rank among C6–C12): the lowest

## O=C(O)C(F)(F)C(F)(F)C(F)(F)C(F)(F)C(F)(F)C(F)(F)C(F)(F)C(F)(F)F [PFNA, perfluorononanoic acid]
[3]
  Uptake of PFCA by Caco-2 cells (rank among C6–C12): the highest
[2]
  Decrease of BSP uptake on coincubation: 27–55%
  Ki: 35.3 ± 0.1 µM

## O=C(O)C(F)(F)C(F)(F)C(F)(F)C(F)(F)C(F)(F)C(F)(F)C(F)(F)F [PFOA, Perfluorooctanoic acid]
[3]
  Uptake of PFCA by Caco-2 cells (rank among C6–C12): third highest
[4]; PFOA 1–500 μM
  Vmax of PFOA uptake: 457 pmol/mg protein/min
[4]; read-out: Km of PFOA uptake, PFOA 1–500 μM
  Km: 8.3 µM
[2]
  Decrease of BSP uptake on coincubation: 27–55%
  Ki: 62.2 ± 1.3 µM

## O=S(=O)(O)C(F)(F)C(F)(F)C(F)(F)C(F)(F)C(F)(F)C(F)(F)C(F)(F)C(F)(F)F [PFOS, perfluorooctane sulfonate]
[2]
  Decrease of BSP uptake on coincubation: 54%
[2]; [9]
  Relative uptake rate of BSP (% of control): 46.1 ± 4.5 ^d % of control

## O=C(O)C(F)(F)C(F)(F)C(F)(F)C(F)(F)C(F)(F)C(F)(F)C(F)(F)C(F)(F)C(F)(F)C(F)(F)F [PFUnDA, perfluoroundecanoic acid]
[2]
  Decrease of BSP uptake on coincubation: 27–55%

## C[C@]12CC[C@@H]3c4ccc(OS(=O)(=O)O)cc4CC[C@H]3[C@@H]1CCC2=O [estrone-3-sulfate]
[5]; read-out: Km of estrone-3-sulfate, ref Gram et al. [27]
  Km: 23 µM
[5]; read-out: Km of estrone-3-sulfate, ref Kis et al. [26]
  Km: 6 µM
[5]; read-out: Km of estrone-3-sulfate, ref Sai et al. [4]
  Km: 1.8 µM
[6]
  Decrease of BSP uptake on coincubation: 39%

## CO[C@H]1/C=C/O[C@@]2(C)Oc3c(C)c(O)c4c(O)c(cc(O)c4c3C2=O)NC(=O)/C(C)=C\C=C\[C@H](C)[C@H](O)[C@@H](C)[C@@H](O)[C@@H](C)[C@H](OC(C)=O)[C@@H]1C [rifamycin SV]
[6]
  Decrease of BSP uptake on coincubation: 40%
